Measurements: ChEMBL document CHEMBL1121659 (J Med Chem, 1981)

What was measured:
Mus musculus [1] = assay: Compound was evaluated for the neurotoxicity after intraperitoneal administration at 24 hours; format: organism-based; conditions: in vivo, ip
Method in brief: (§1)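 Rotarod ataxia test in Carworth Farm No. 1 mice, run by the ADD program. Dosed ip in aqueous 30% PEG 400. Neurological deficit scored at 24 and 48 h after doses up to 1000 mg/kg.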

Mus musculus [2] = assay: Time to first twitch in intravenous pentylenetetrazole test in mice at 750 mg/kg for 48 hr time of test; format: functional
Method in brief: (§2)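 Carworth Farm no. 1 mice (av wt 20 g) given the compound ip; at the designated time afterwards, 0.5% pentylenetetrazol in heparinized saline was infused into the tail vein at 0.34 mL/min. Time to first twitch (minimal excitation) was recorded for individual mice, observed up to 240 s.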

[3] = Compound was evaluated for the plasma biological half life in the Swiss webster mouse when administered at the […]; format: ADME, organism-based
Method in brief: (§3)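 Swiss Webster mice (20–30 g) received [14C] compound 10 mg/kg ip. Four animals were killed at each of 12, 18, 24, 36, 48 and 72 h. Radioactivity was measured in plasma and brain, and the plasma elimination half-life was derived from these levels.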

[4] = Compound was evaluated for the tissue levels after 1 hour of administration of 5 mg/kg through intravenous route, the given data is tissue/plasma ratios kidneys; format: ADME, organism-based, Kidney; design: dose 5 mg/kg, route intravenous
Method in brief: (§4)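 Anesthetized male Wistar rats received [14C] compound 5 mg/kg by slow jugular infusion in propylene glycol–0.1 N NaOH (1:1). Tissues were taken at 1 h, four per group, rinsed, blotted and weighed. Fat, muscle and red cells were combusted directly, other organs after EtOH homogenization. Tissue/plasma 14C ratios were computed.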

Mus musculus [5] = assay: Time to first twitch in intravenous pentylenetetrazole test in mice at 200 mg/kg for 30 h time of test; format: functional
Method in brief: (§5)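 Carworth Farm No. 1 mice (average 20 g) were dosed ip. At set times afterwards, 0.5% pentylenetetrazol in heparinized saline was infused into the tail vein at 0.34 mL/min. Time to first twitch was recorded in individual mice, with observation to 240 s.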

[6] = Compound was evaluated for the cumulative excretion rate in rats at the dose 10 mg/kg, intraperitoneally for 18 days through urine; format: ADME, organism-based; design: dose 10 mg/kg, route intraperitoneal; conditions: rat, ip, read-out: Excretion
Method in brief: (§6)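 Four male Wistar rats were dosed with [14C] compound at 10 mg/kg ip in propylene glycol (5 mL/kg). Urine and feces were collected at 3-day intervals for 18 days. Fecal EtOH homogenates were combusted and counted. Daily fecal rate for the 0–3 day interval was corrected for gastrointestinal transit time (about 18 h).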

[7] = Compound at the dose 10 mg/kg administered intraperitoneally was evaluated for the excretion rate in rats in 7 days through feces; format: ADME, organism-based; design: dose 10 mg/kg, route intraperitoneal; conditions: rat, faeces, ip, read-out: Excretion
Method in brief: (§7)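 Male Wistar rats (150–330 g) in individual metabolic cages received [14C] compound 10 mg/kg ip in propylene glycol (5 mL/kg), n=4. Urine and feces were collected for 7 days. Urine was diluted with EtOH and counted directly. Fecal EtOH homogenates were dried, combusted and counted as trapped 14CO2.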

[8] = Compound was evaluated for the tissue levels after 1 hour of administration of 5 mg/kg through intravenous route, the given data is tissue/plasma ratios Muscle; format: ADME, organism-based; design: dose 5 mg/kg, route intravenous; method in brief: as §4
[9] = Compound was evaluated for the tissue levels after 1 hour of administration of 5 mg/kg through intravenous route, the given data is tissue/plasma ratios heart; format: ADME, organism-based; design: dose 5 mg/kg, route intravenous; method in brief: as §4
Mus musculus [10] = assay: Time to first twitch in intravenous pentylenetetrazole test in mice at 300 mg/kg for 72 h time of test; format: functional; method in brief: as §5
Mus musculus [11] = assay: Time to first twitch in intravenous pentylenetetrazole test in mice at 1000 mg/kg for 24 hr time of test; format: functional; method in brief: as §5
Mus musculus [12] = assay: Time to first twitch in intravenous pentylenetetrazole test in mice at 150 mg/kg for 48 hr time of test; format: functional; method in brief: as §5
Mus musculus [13] = assay: Compound was evaluated for the neurotoxicity after intraperitoneal administration at 48 hours; format: organism-based; conditions: in vivo, ip; method in brief: as §1
[14] = Compound was evaluated for the average plasma levels at 24 hours, after administration of intraperitoneal route; format: ADME; conditions: ip, read-out: Plasma level
Method in brief: (§8)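 Male Wistar rats were given [14C] compound 5 mg/kg ip in propylene glycol (2 mL/kg). Blood was taken by cardiac puncture under ether at 1, 2, 3, 5 and 7 days, six rats per time point. Plasma 14C was counted to give the β-phase elimination half-life and plasma levels.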

[15] = Compound was evaluated for the toxicity in mouse on 7 th day when administered through Oral route; format: organism-based; conditions: in vivo
Method in brief: (§9)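 Male Swiss Webster mice (20–40 g) dosed in propylene glycol (10–20 mL/kg), ip at 10, 20, 50, 100 and 200 mg/kg or po at 100 and 200 mg/kg. Ten mice per dose level, observed for toxicity for 1 week. LD50 taken at 7 days.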

[16] = Compound at the dose 10 mg/kg administered intraperitoneally was evaluated for the excretion rate in rats in 7 days through urine; format: ADME, organism-based; design: dose 10 mg/kg, route intraperitoneal; conditions: rat, ip, read-out: Excretion; method in brief: as §7
[17] = Compound was evaluated for the in rats after the dose of 5 mg/kg intravenously, at the dose 4 hour biliary excretion; format: ADME, organism-based; design: dose 5 mg/kg, route intravenous; conditions: rat, bile, iv, read-out: Excretion
Method in brief: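 Three male rats with jugular cannulae, body temperature held at 37–38 °C, received [14C] compound 5 mg/kg by 3–5 min infusion in propylene glycol–ethanol–0.1 N NaOH (4:1:5, 1 mL/kg). Bile was collected in two 30-min periods, then hourly up to 4 h, and counted. Bile volume was also determined.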

Mus musculus [18] = assay: Time to first twitch in intravenous pentylenetetrazole test in mice at 500 mg/kg for 48 hr time of test; format: functional; method in brief: as §2
Rattus norvegicus = assay: excretion rate in rats after the dose of 5 mg/kg intravenously, at the dose 4 hour Rate of biliary excretion; 0.06-0.15%/h; format: ADME, organism-based, Bile; design: dose 5 mg/kg, route intravenous; conditions: in vivo, iv
Mus musculus [19] = assay: Time to first twitch in intravenous pentylenetetrazole test in mice at 750 mg/kg for 24 hr time of test; format: functional; method in brief: as §2
Mus musculus [20] = assay: Time to first twitch in intravenous pentylenetetrazole test in mice at 100 mg/kg for 72 hr time of test; format: functional; method in brief: as §5
[21] = Compound was evaluated for the tissue levels after 1 hour of administration of 5 mg/kg through intravenous route, the given data is tissue/plasma ratios gastrointestinal tract; format: ADME, organism-based; design: dose 5 mg/kg, route intravenous; method in brief: as §4
[22] = Compound was evaluated for the toxicity in mouse on 7 th day when administered through intraperitoneal route; format: organism-based; conditions: in vivo, ip; method in brief: as §9
Mus musculus [23] = assay: Time to first twitch in intravenous pentylenetetrazole test in mice at 100 mg/kg for 96 hr time of test; format: functional; method in brief: as §5
Mus musculus [24] = assay: Time to first twitch in intravenous pentylenetetrazole test in mice at 200 mg/kg for 72 hr time of test; format: functional; method in brief: as §5
Mus musculus [25] = assay: Time to first twitch in intravenous pentylenetetrazole test in mice at 200 mg/kg for 96 hr time of test; format: functional; method in brief: as §5
[26] = Compound was evaluated for the biological half life in rats after a dose of 5 mg/kg given intraperitoneal route; format: ADME, organism-based; design: dose 5 mg/kg, route intraperitoneal; conditions: rat, in vivo, ip; method in brief: as §8
Mus musculus [27] = assay: Time to first twitch in intravenous pentylenetetrazole test in mice at 150 mg/kg for 30 hr time of test; format: functional; method in brief: as §5
[28] = Compound was evaluated for the tissue levels after 1 hour of administration of 5 mg/kg through intravenous route, the given data is tissue/plasma ratios brain; format: ADME, organism-based; design: dose 5 mg/kg, route intravenous; method in brief: as §4
[29] = Compound was evaluated for the average apparent volume of distribution when administered through intravenous route; format: ADME, organism-based; conditions: in vivo, read-out: Vd app
Method in brief: (§10)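 Male Wistar rats under pentobarbital (25 mg/kg ip) received [14C] compound 5 mg/kg iv in propylene glycol–0.1 N NaOH (1:1). Dosing was by jugular infusion, or by tail vein for later time points.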

[30] = Compound was evaluated for the biological half life of elimination in feces; format: ADME, tissue-based; conditions: faeces
Mus musculus [31] = assay: Time to first twitch in intravenous pentylenetetrazole test in mice at 500 mg/kg for 24 hr time of test; format: functional; method in brief: as §2
Mus musculus [32] = assay: Time to first twitch in intravenous pentylenetetrazole test in mice at 300 mg/kg for 48 hr time of test; format: functional; method in brief: as §5
[33] = Compound was evaluated for the tissue levels after 1 hour of administration of 5 mg/kg through intravenous route, the given data is tissue/plasma ratios lungs; format: ADME, organism-based; design: dose 5 mg/kg, route intravenous; method in brief: as §4
[34] = Compound was evaluated for the biological half life in rats after a dose of 5 mg/kg given intravenous route; format: ADME, organism-based; design: dose 5 mg/kg, route intravenous; conditions: rat, in vivo; method in brief: as §10
[35] = Compound was evaluated for the average plasma levels at 24 hours, after administration of intravenous route; format: ADME; conditions: read-out: Plasma level; method in brief: as §10
[36] = Compound was evaluated for the tissue levels after 1 hour of administration of 5 mg/kg through intravenous route, the given data is tissue/plasma ratios liver; format: ADME, organism-based; design: dose 5 mg/kg, route intravenous; method in brief: as §4
[37] = Compound was evaluated for the Brain levels at 24 h in the Swiss webster mouse when administered at the […]; format: ADME, organism-based; conditions: read-out: Plasma level; method in brief: as §3
Mus musculus [38] = assay: Time to first twitch in intravenous pentylenetetrazole test in mice at 150 mg/kg for 72 h time of test; format: functional; method in brief: as §5
Mus musculus [39] = assay: Time to first twitch in intravenous pentylenetetrazole test in mice at 150 mg/kg for 96 hr time of test; format: functional; method in brief: as §5
[40] = Compound was evaluated for the plasma level at 18 hr in the Swiss webster mouse when administered at the […]; format: ADME; conditions: read-out: Plasma level; method in brief: as §3
[41] = Compound was evaluated for the cumulative excretion rate in rats at the dose 10 mg/kg, intraperitoneally for 18 days through feces; format: ADME, organism-based; design: dose 10 mg/kg, route intraperitoneal; conditions: rat, faeces, ip, read-out: Excretion; method in brief: as §6
Mus musculus [42] = assay: Time to first twitch in intravenous pentylenetetrazole test in mice at 300 mg/kg for 30 hr time of test; format: functional; method in brief: as §5
[43] = Compound was evaluated for the tissue levels after 1 hour of administration of 5 mg/kg through intravenous route, the given data is tissue/plasma ratios red cells; format: ADME, organism-based; design: dose 5 mg/kg, route intravenous; method in brief: as §4
Mus musculus [44] = assay: Time to first twitch in intravenous pentylenetetrazole test in mice at 200 mg/kg for 48 hr time of test; format: functional; method in brief: as §5
Mus musculus [45] = assay: Time to first twitch in intravenous pentylenetetrazole test in mice at 100 mg/kg for 30 h time of test; format: functional; method in brief: as §5
Mus musculus [46] = assay: Time to first twitch in intravenous pentylenetetrazole test in mice at 100 mg/kg for 48 hr time of test; format: functional; method in brief: as §5

O=C1NC(=O)C(c2ccc(C(F)(F)F)cc2)(c2ccc(C(F)(F)F)cc2)N1
Toxic dose (Mus musculus [1]): 750 mg/kg
Time (Mus musculus [2]): 71 s
half-life [3]: 115 h
Kp at 1 h [4]: 0.61
Time (Mus musculus [5]): 29.6 s
dose excreted at 432 h [6]: 0.25%
dose excreted at 168 h [7]: 67%
Kp at 1 h [8]: 0.41
Kp at 1 h [9]: 0.66
Time (Mus musculus [10]): 24.9 s
Time (Mus musculus [11]): 25.5 s
Time (Mus musculus [12]): 26.7 s
Toxic dose (Mus musculus [13]): 1000 mg/kg
concentration at 24 h [14]: 11000 ng/mL
LD50 at 7 days [15]: 100 mg/kg
dose excreted at 168 h [16]: 0.3%
dose excreted at 4 h [17]: 0.5%
Time (Mus musculus [18]): 28.7 s
Excretion rate (Rattus norvegicus): 0.15
Time (Mus musculus [19]): 26.6 s
Time (Mus musculus [20]): 27.1 s
Kp at 1 h [21]: 0.48
LD50 at 7 days [22]: 40 mg/kg
Time (Mus musculus [23]): 27.5 s
Time (Mus musculus [24]): 23.6 s
Time (Mus musculus [25]): 34.5 s
half-life [26]: 71.7 h
Time (Mus musculus [27]): 28.6 s
Kp at 1 h [28]: 0.14
Vd [29]: 0.42 L/kg
half-life [30]: 93.6 h
Time (Mus musculus [31]): 27.3 s
Time (Mus musculus [32]): 32.4 s
Kp at 1 h [33]: 0.62
half-life [34]: 66.7 h
concentration at 24 h [35]: 9400 ng/mL
Kp at 1 h [36]: 0.96
concentration at 24 h [37]: 3500 ng/mL
Time (Mus musculus [38]): 24.1 s
Time (Mus musculus [39]): 23.4 s
concentration at 18 h [40]: 27000 ng/mL
dose excreted at 432 h [41]: 94%
Time (Mus musculus [42]): 22 s
Kp at 1 h [43]: 0.12
Time (Mus musculus [44]): 24.5 s
Time (Mus musculus [45]): 23.1 s
Time (Mus musculus [46]): 24.3 s
